Laboratory results from ChEMBL document CHEMBL4038306, “Development of an Aryloxazole Class of Hepatitis C Virus Inhibitors Targeting the Entry Stage of the Viral Replication Cycle” (J Med Chem, 2017).
≈ marks a conversion by molar mass, not a printed value.

Tests used:
[1] = Permeability of the compound by PAMPA; assay type: physicochemical; conditions: for Papp: read-out: permeability
Summary of the method: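 Passive diffusion measured by stirred double-sink PAMPA; permeability expressed in 10⁻⁶ cm/s.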

[2] = Kinetic solubility of the compound in pH 7.4 phosphate buffer; assay type: physicochemical; conditions: read-out: Kinetic_solubility

| Papp [1] | solubility kinetic [2] | permeability [1] | SMILES |
| --- | --- | --- | --- |
| 432 ×10⁻⁶ cm/s | > 65 µg/mL | – | Cc1ccccc1-c1nc(CN2CCC(C(=O)NCCCN3CCOCC3)CC2)c(C)o1 |
| 34.5 ×10⁻⁶ cm/s | > 65 µg/mL | – | Cc1ccccc1-c1nc(CN2CCC(C(=O)NCCCN3CCCCC3)CC2)c(C)o1 |
| 425 ×10⁻⁶ cm/s | > 67 µg/mL | – | Cc1ccccc1-c1nc(CN2CCC(C(=O)NCCCN3CCC(C)CC3)CC2)c(C)o1 |
| 331 ×10⁻⁶ cm/s | > 71 µg/mL | – | Cc1ccccc1-c1nc(CN2CCC(C(=O)NCCCN3CC4CCCC(C4)C3)CC2)c(C)o1 |
| 55.4 ×10⁻⁶ cm/s | > 69 µg/mL | – | Cc1ccccc1-c1nc(CN2CCC(C(=O)NCCCN3[C@H](C)CCC[C@@H]3C)CC2)c(C)o1 |
| 106 ×10⁻⁶ cm/s | 55.9 µg/mL (≈ 116 µM) | – | CCc1ccccc1-c1nc(CN2CCC(C(=O)NCCCN3C[C@H](C)C[C@H](C)C3)CC2)c(C)o1 |
| > 1400 ×10⁻⁶ cm/s | – | – | Cc1ccccc1-c1nc(CN2CCC(C(=O)NCCCN3CC(C)(C)CC(C)(C)C3)CC2)c(C)o1 |
| 352 ×10⁻⁶ cm/s | > 72 µg/mL | – | Cc1oc(-c2ccccc2Cl)nc1CN1CCC(C(=O)NCCCN2C[C@H](C)C[C@H](C)C2)CC1 |
| 288 ×10⁻⁶ cm/s | > 71 µg/mL | – | Cc1ccccc1-c1nc(CN2CCC(C(=O)NCCCCN3C[C@H](C)C[C@H](C)C3)CC2)c(C)o1 |
| – | > 74 µg/mL | – | Cc1cccc(Cl)c1-c1nc(CN2CCC(C(=O)NCCCN3CCC(C)(C)CC3)CC2)c(C)o1 |
| 241 ×10⁻⁶ cm/s | > 69 µg/mL | – | Cc1ccccc1-c1nc(CN2CCC(C(=O)NCCCN3CCC(C)(C)CC3)CC2)c(C)o1 |
| – | – | 1267 ×10⁻⁶ cm/s | CC[C@@H]1C[C@H](CC)CN(CCCNC(=O)C2CCN(Cc3nc(-c4ccccc4C)oc3C)CC2)C1 |
| 353 ×10⁻⁶ cm/s | > 71 µg/mL | – | Cc1ccc(-c2nc(CN3CCC(C(=O)NCCCN4C[C@H](C)C[C@H](C)C4)CC3)c(C)o2)c(C)c1 |
| – | > 76 µg/mL | – | Cc1cccc(Cl)c1-c1nc(CN2CCC(C(=O)NCCCN3CCC(C(C)C)CC3)CC2)c(C)o1 |
| 396 ×10⁻⁶ cm/s | > 71 µg/mL | – | Cc1ccccc1-c1nc(CN2CCC(C(=O)NCCCN3CCC(C(C)C)CC3)CC2)c(C)o1 |
| 489 ×10⁻⁶ cm/s | 53.9 µg/mL (≈ 115 µM) | – | Cc1ccccc1-c1nc(CN2CCC(C(=O)NCCCN3C[C@H](C)C[C@H](C)C3)CC2)c(C)o1 |
| 712 ×10⁻⁶ cm/s | > 67 µg/mL | – | Cc1ccccc1-c1nc(CN2CCC(C(=O)NCCN3C[C@H](C)C[C@H](C)C3)CC2)c(C)o1 |
| – | > 67 µg/mL | – | Cc1ccccc1-c1nc(CN2CCC(C(=O)NCCCN3CCCC(C)C3)CC2)c(C)o1 (racemic) |
| 3 ×10⁻⁶ cm/s | 54.9 µg/mL (≈ 111 µM) | – | Cc1ccccc1-c1nc(CN2CCC(C(=O)NCCCN3CCCC(CC(C)C)C3)CC2)c(C)o1 (racemic) |
| 554 ×10⁻⁶ cm/s | > 69 µg/mL | – | Cc1ccccc1-c1nc(CN2CCC(C(=O)NCCCN3C[C@H](C)C[C@@H](C)C3)CC2)c(C)o1 (racemic) |
| – | > 71 µg/mL | – | Cc1ccccc1-c1nc(CN2CCC(C(=O)NCCCN3CCCC(C(C)C)C3)CC2)c(C)o1 (racemic) |
| 651 ×10⁻⁶ cm/s | 52.6 µg/mL (≈ 108 µM) | – | Cc1cccc(Cl)c1-c1nc(CN2CCC(C(=O)NCCCN3CCCC(C)C3)CC2)c(C)o1 (racemic) |

The remaining lines, values behind:

| SMILES | Papp [1] | solubility kinetic [2] | permeability [1] |
| --- | --- | --- | --- |
| Cc1cc(-c2nc(CN3CCC(C(=O)NCCCN4C[C@H](C)C[C@H](C)C4)CC3)co2)ccc1F | 215 ×10⁻⁶ cm/s | > 70 µg/mL | – |
| Cc1ccccc1-c1nc(CN2CCC(C(=O)N3CCN(CCN(C)C)CC3)CC2)c(C)o1 | 14 ×10⁻⁶ cm/s | > 67 µg/mL | – |
| Cc1oc(-c2c(Br)cccc2Br)nc1CN1CCC(C(=O)NCCCN2C[C@H](C)C[C@H](C)C2)CC1 | < 1 ×10⁻⁶ cm/s | 62.4 µg/mL (≈ 102 µM) | – |
| COc1cccc(Br)c1-c1nc(CN2CCC(C(=O)NCCCN3C[C@H](C)C[C@H](C)C3)CC2)c(C)o1 | 245 ×10⁻⁶ cm/s | > 83 µg/mL | – |
| COc1cccc(F)c1-c1nc(CN2CCC(C(=O)NCCCN3C[C@H](C)C[C@H](C)C3)CC2)c(C)o1 | – | > 74 µg/mL | – |
| Cc1cccc(F)c1-c1nc(CN2CCC(C(=O)NCCCN3C[C@H](C)C[C@H](C)C3)CC2)c(C)o1 | 234 ×10⁻⁶ cm/s | > 72 µg/mL | – |
| Cc1cccc(Cl)c1-c1nc(CN2CCC(C(=O)NCCCN3C[C@H](C)C[C@H](C)C3)CC2)c(C)o1 | 196 ×10⁻⁶ cm/s | > 74 µg/mL | – |
| Cc1oc(-c2c3ccccc3cc3ccccc23)nc1CN1CCC(C(=O)NCCCN2C[C@H](C)C[C@H](C)C2)CC1 | – | 62.1 µg/mL (≈ 112 µM) | – |
| COc1cccc(OC)c1-c1nc(CN2CCC(C(=O)NCCCN3C[C@H](C)C[C@H](C)C3)CC2)c(C)o1 | – | > 76 µg/mL | – |
| Cc1cc(C)cc(-c2nc(CN3CCC(C(=O)NCCCN4C[C@H](C)C[C@H](C)C4)CC3)c(C)o2)c1 | 864 ×10⁻⁶ cm/s | > 71 µg/mL | – |
| CC[C@@H]1C[C@H](CC)CN(CCCNC(=O)C2CCN(Cc3nc(-c4c(F)cccc4F)oc3C)CC2)C1 | 130 ×10⁻⁶ cm/s | – | – |
| COc1cccc(Cl)c1-c1nc(CN2CCC(C(=O)NCCCN3C[C@H](C)C[C@H](C)C3)CC2)c(C)o1 | 51 ×10⁻⁶ cm/s | > 76 µg/mL | – |
| Cc1ccc(-c2nc(CN3CCC(C(=O)NCCCN4C[C@H](C)C[C@H](C)C4)CC3)c(C)o2)cc1C | 219 ×10⁻⁶ cm/s | > 71 µg/mL | – |
| CCN(CC)CCCCNC(=O)C1CCN(Cc2nc(-c3ccc(OC)c(OC)c3)oc2C)CC1 | 10.4 ×10⁻⁶ cm/s | > 72 µg/mL | – |
| Cc1cccc(-c2nc(CN3CCC(C(=O)NCCCN4C[C@H](C)C[C@H](C)C4)CC3)c(C)o2)c1 | 279 ×10⁻⁶ cm/s | > 69 µg/mL | – |
| Cc1ccccc1-c1nc(CN2CCC(C(=O)NCCCN3C[C@H](C)C[C@H](C)C3)CC2)c(C)s1 | – | > 71 µg/mL | – |
| COc1cccc(C)c1-c1nc(CN2CCC(C(=O)NCCCN3C[C@H](C)C[C@H](C)C3)CC2)c(C)o1 | 198 ×10⁻⁶ cm/s | > 73 µg/mL | – |

| SMILES | Papp [1] | solubility kinetic [2] | permeability [1] |
| --- | --- | --- | --- |
| Cc1oc(-c2c(C)c(C)c(C)c(C)c2C)nc1CN1CCC(C(=O)NCCCN2C[C@H](C)C[C@H](C)C2)CC1 | 455 ×10⁻⁶ cm/s | – | – |
| Cc1ccccc1-c1nc(CN2CCC(C(=O)N3CCN(C4CCN(C)CC4)CC3)CC2)c(C)o1 | < 3.2 ×10⁻⁶ cm/s | > 71 µg/mL | – |
| Cc1oc(-c2c(Cl)cccc2Br)nc1CN1CCC(C(=O)NCCCN2C[C@H](C)C[C@H](C)C2)CC1 | – | > 83 µg/mL | – |
| Cc1ccc2ccccc2c1-c1nc(CN2CCC(C(=O)NCCCN3C[C@H](C)C[C@H](C)C3)CC2)c(C)o1 | 547 ×10⁻⁶ cm/s | > 76 µg/mL | – |
| COc1ccc(-c2nc(CN3CCC(C(=O)NCCCN4C[C@H](C)C[C@H](C)C4)CC3)c(C)o2)cc1OC | 81.9 ×10⁻⁶ cm/s | > 76 µg/mL | – |
| Cc1cccc(C)c1-c1nc(CN2CCC(C(=O)NCCCN3C[C@H](C)C[C@H](C)C3)CC2)c(C)o1 | 254 ×10⁻⁶ cm/s | 55.9 µg/mL (≈ 116 µM) | – |
| Cc1oc(-c2c(Cl)cccc2Cl)nc1CN1CCC(C(=O)NCCCN2C[C@H](C)C[C@H](C)C2)CC1 | – | > 77 µg/mL | – |
| Cc1oc(-c2c(Cl)cccc2C(F)(F)F)nc1CN1CCC(C(=O)NCCCN2C[C@H](C)C[C@H](C)C2)CC1 | – | 65.1 µg/mL (≈ 117 µM) | – |
| Cc1ccc(C)c(-c2nc(CN3CCC(C(=O)NCCCN4C[C@H](C)C[C@H](C)C4)CC3)c(C)o2)c1 | – | 56.1 µg/mL (≈ 117 µM) | – |
| CCCN(CCC)CCNC(=O)C1CCN(Cc2nc(-c3ccccc3C)oc2C)CC1 | 913 ×10⁻⁶ cm/s | > 65 µg/mL | – |
| Cc1oc(-c2ccc(Cl)cc2)nc1CN1CCC(C(=O)NCCCN2C[C@H](C)C[C@H](C)C2)CC1 | > 635 ×10⁻⁶ cm/s | > 72 µg/mL | – |
| Cc1oc(-c2cccc3ccccc23)nc1CN1CCC(C(=O)NCCCN2C[C@H](C)C[C@H](C)C2)CC1 | – | > 74 µg/mL | – |
| Cc1ccc(-c2nc(CN3CCC(C(=O)NCCCN4C[C@H](C)C[C@H](C)C4)CC3)c(C)o2)cc1 | 274 ×10⁻⁶ cm/s | > 69 µg/mL | – |
| Cc1oc(-c2c(F)cccc2F)nc1CN1CCC(C(=O)NCCCN2C[C@H](C)C[C@H](C)C2)CC1 | 82.4 ×10⁻⁶ cm/s | > 72 µg/mL | – |
| Cc1oc(-c2cccc(Cl)c2)nc1CN1CCC(C(=O)NCCCN2C[C@H](C)C[C@H](C)C2)CC1 | 615 ×10⁻⁶ cm/s | > 72 µg/mL | – |
| Cc1cc(-c2nc(CN3CCC(C(=O)NCCCN4CCC(C(C)C)CC4)CC3)co2)ccc1F | 276 ×10⁻⁶ cm/s | > 72 µg/mL | – |
